Measurements pooled from the literature.
SLC6A2: Sodium-dependent noradrenaline transporter (SLC6A2, Homo sapiens, UniProt P23975)
FPR1: fMet-Leu-Phe receptor (FPR1, Homo sapiens, UniProt P21462)
NQO2: Ribosyldihydronicotinamide dehydrogenase [quinone] (NQO2, Homo sapiens, UniProt P16083)
DNA dC->dU-editing enzyme APOBEC-3B: DNA dC->dU-editing enzyme APOBEC-3B (Homo sapiens, UniProt Q9UH17)
MC4R: Melanocortin receptor 4 (MC4R, Homo sapiens, UniProt P32245)

Compound | target | assay | system | conditions | inhibition [%]
Cc1ccc(Nc2nccc(N(C)c3ccc4c(C)n(C)nc4c3)n2)cc1S(N)(=O)=O | Serine/threonine-protein kinase Chk2 (CHEK2, Homo sapiens, UniProt O96017) | enzyme activity, inhibitor | – | 10 µM | 44
Clc1ccc(C(c2ccccc2)c2nnnn2CCCN2CCC(CCCc3ccccc3)CC2)cc1 (centres unmarked) | SLC6A2 | transporter uptake, inhibitor | HEK293 | 1 µM | 72.8
O=C(Oc1ccc2c(=O)c(-c3ccccc3Cl)c(C(F)(F)F)oc2c1)c1cccs1 | FPR1 | calcium signal, antagonist | – | 50 µM | 100
Cc1c(COc2c(F)cc(F)cc2F)c2c(n1C)C(=O)C=C(NCCCN(C)C)C2=O | NQO2 | enzyme activity, inhibitor | – | 1 µM | 98
CC/C(=N\NC(=O)NCc1cccc(O)c1)c1ccc(O)c(C)c1O | Fibroblast growth factor receptor 4 (FGFR4, Homo sapiens, UniProt P22455, V550E) | enzyme activity, inhibitor | – | 0.1 µM | 1.5
COc1ccccc1-c1c(C)oc2cc(OC(=O)c3ccco3)ccc2c1=O | FPR1 | calcium signal, antagonist | – | 50 µM | 100
CCN1CCN(Cc2ccc(NC(=O)c3ccc(C)c(Oc4ccnc5[nH]ccc45)c3)cc2C(F)(F)F)CC1 | Serine/threonine-protein kinase 10 (STK10, Homo sapiens, UniProt O94804) | target engagement in cells, inhibitor, chemoproteomics | Huh-7 | 10 µM | -64.9
Clc1ccc(C(c2ccccc2)c2nnnn2CCCCN2CCN(CCCc3ccccc3)CC2)cc1 (centres unmarked) | SLC6A2 | transporter uptake, inhibitor | HEK293 | 1 µM | 63.6
COc1cc(/C=C/C(=O)CC(=O)/C=C/c2ccc(O)c(OC)c2)ccc1O | DNA dC->dU-editing enzyme APOBEC-3B | enzyme activity, inhibitor, fluorescence | – | 100 µM | 75.2
c1ccc(CCC2CCN(CCCCn3nnnc3C(c3ccccc3)c3ccccc3)CC2)cc1 | SLC6A2 | transporter uptake, inhibitor | HEK293 | 1 µM | 82.8
Cc1oc2cc(OC(=O)c3ccco3)ccc2c(=O)c1-c1ccccc1 | FPR1 | calcium signal, antagonist | – | 50 µM | 100
Clc1ccc(C(c2ccc(Cl)cc2)c2nnnn2CCCCN2CCN(CCCc3ccccc3)CC2)cc1 | SLC6A2 | transporter uptake, inhibitor | HEK293 | 1 µM | 21.3
CC(CCC(=O)NCC(=O)O)C1CCC2C3C(O)CC4CC(O)CCC4(C)C3CC(O)C12C (centres unmarked) | DNA dC->dU-editing enzyme APOBEC-3B | enzyme activity, inhibitor, fluorescence | – | 100 µM | 23.7
COc1ccccc1-c1c(C(F)(F)F)oc2cc(OC(=O)C(C)C)ccc2c1=O | FPR1 | calcium signal, antagonist | – | 50 µM | 100
Fc1ccc(C(c2ccc(F)cc2)c2nnnn2CCCCN2CCC(CCCc3ccccc3)CC2)cc1 | SLC6A2 | transporter uptake, inhibitor | HEK293 | 1 µM | 48
COC(=O)Nc1nc2ccc(C(=O)c3cccs3)cc2[nH]1 | DNA dC->dU-editing enzyme APOBEC-3B | enzyme activity, inhibitor, fluorescence | – | 100 µM | 25.9
CC(=O)N[C@H]1CSSC[C@@H](C(=O)N[C@@H](Cc2c[nH]c3ccccc23)C(N)=O)NC(=O)[C@H](Cc2ccccc2)NC(=O)[C@H](CCCNC(=N)N)NC1=O | MC4R | ligand displacement, radioligand | – | 10 µM, 40 min | 0
CNC(=O)c1cc(Oc2ccc(NC(=O)Nc3ccc(Cl)c(C(F)(F)F)c3)cc2)ccn1 | Serine/threonine-protein kinase Chk2 (CHEK2, Homo sapiens, UniProt O96017, I157T) | enzyme activity, inhibitor | – | 10 µM | -1
Nc1c(Cl)cccc1C(=O)Nc1ccccc1C(=O)O | srtA (Staphylococcus aureus, UniProt Q2FV99) | enzyme activity, inhibitor | – | 200 µM | 100
Fc1ccc(C(c2ccc(F)cc2)c2nnnn2CCCCN2CCC(Cc3ccccc3)CC2)cc1 | SLC6A2 | transporter uptake, inhibitor | HEK293 | 1 µM | 81
COc1ccccc1-c1c(C(F)(F)F)oc2cc(OC(=O)c3ccccc3)ccc2c1=O | FPR1 | calcium signal, antagonist | – | 50 µM | 90
Clc1ccc(C(c2ccccc2)c2nnnn2CCCCN2CCN(CC=Cc3ccccc3)CC2)cc1 (centres unmarked) | SLC6A2 | transporter uptake, inhibitor | HEK293 | 1 µM | 50.4
COc1ccccc1-c1c(C)oc2cc(OC(=O)c3cccs3)ccc2c1=O | FPR1 | calcium signal, antagonist | – | 50 µM | 100
Cc1c(COc2c(F)cc(F)cc2F)c2c(n1C)C(=O)C(NCCCN(C)C)=CC2=O | NQO2 | cell-free assay, inhibitor | – | 1 µM | 73
CCCCCCc1cc2c(=O)c(-c3nc4ccccc4n3C)c(C)oc2cc1OC(C)=O | FPR1 | calcium signal, antagonist | – | 50 µM | 100
Clc1ccc(C(c2ccccc2)c2nnnn2CCCCN2CCC(CCCc3ccccc3)CC2)cc1 (centres unmarked) | SLC6A2 | transporter uptake, inhibitor | HEK293 | 1 µM | 84.1
O=C(c1ccc(F)cc1)N(Cc1ccccc1)C1CCCCC1 | Cysteinyl leukotriene receptor 1 (CYSLTR1, Homo sapiens, UniProt Q9Y271) | ligand displacement | – | 10 µM | -7
O=C(O)C1OC(Oc2cc(O)c3c(=O)cc(-c4ccc(O)cc4)oc3c2)C(O)C(O)C1O (centres unmarked) | DNA dC->dU-editing enzyme APOBEC-3B | enzyme activity, inhibitor, fluorescence | – | 100 µM | 41.2
O=C1N=C(N2CCCCN2)S/C1=C\c1ccc(F)cc1O | MC4R | ligand displacement, radioligand | – | 10 µM | < 10
